# Experimental data as given in ChEMBL document CHEMBL2396633, “Effects of cytoprotective antioxidants on lymphocytes from representative mitochondrial neurodegenerative diseases” (Bioorg Med Chem, 2013).
# Active and inactive are the calls of the source. The rule behind the calls is not given here.
# Columns and labels:
# CCRF-CEM [1] = assay: Cytoprotective activity against diethyl maleate-induced oxidative stress in human CCRF-CEM cells assessed as cell viability at 2.5 uM preincubated for 15 hrs prior to diethyl maleate-challenge measured after 6 hrs by hemocytometer-based assay; assay type: functional
# How it was run: (§1)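 Cells seeded at 5 × 10⁵ cells/mL, preincubated with 0.5 or 2.5 µM compound at 37 °C, 5% CO₂, then given 5 mM diethyl maleate for 6 h. Viable cells counted by trypan blue exclusion on a hemocytometer. Viability expressed as % of untreated control. Three independent experiments in triplicate, mean ± S.E.M.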
# Homo sapiens [2] = organism: Homo sapiens; assay: Cytoprotective activity against diethyl maleate-induced oxidative stress in Parkinson's disease patient GM15010 cells assessed as cell viability at 2.5 uM preincubated for 15 hrs prior to diethyl maleate-challenge measured after 6 hrs by hemocytometer-based assay; assay type: functional; how it was run: as §1
# Homo sapiens [3] = organism: Homo sapiens; assay: Cytoprotective activity against diethyl maleate-induced oxidative stress in Leigh's syndrome patient GM13740 cells assessed as cell viability at 2.5 uM preincubated for 15 hrs prior to diethyl maleate-challenge measured after 6 hrs by hemocytometer-based assay; assay type: functional; how it was run: as §1
# Homo sapiens [4] = organism: Homo sapiens; assay: Cytoprotective activity against diethyl maleate-induced oxidative stress in Alzheimer's disease patient AG06849 cells assessed as cell viability at 2.5 uM preincubated for 15 hrs prior to diethyl maleate-challenge measured after 6 hrs by hemocytometer-based assay; assay type: functional; how it was run: as §1
# GM15850 [5] = assay: Cytoprotective activity against diethyl maleate-induced oxidative stress in Friedreich's ataxia disease patient GM15850 cells assessed as cell viability at 2.5 uM preincubated for 15 hrs prior to diethyl maleate-challenge measured after 6 hrs by hemocytometer-based assay; assay type: functional; conditions: Homo sapiens; how it was run: as §1
# Homo sapiens [6] = organism: Homo sapiens; assay: Cytoprotective activity against diethyl maleate-induced oxidative stress in Leber's optic atrophy disease patient GM10744 cells assessed as cell viability at 2.5 uM preincubated for 15 hrs prior to diethyl maleate-challenge measured after 6 hrs by hemocytometer-based assay; assay type: functional; how it was run: as §1
# CCRF-CEM [7] = assay: Cytoprotective activity against diethyl maleate-induced oxidative stress in human CCRF-CEM cells assessed as cell viability at 0.5 uM preincubated for 15 hrs prior to diethyl maleate-challenge measured after 6 hrs by hemocytometer-based assay; assay type: functional; how it was run: as §1
# Homo sapiens [8] = organism: Homo sapiens; assay: Cytoprotective activity against diethyl maleate-induced oxidative stress in Parkinson's disease patient GM15010 cells assessed as cell viability at 0.5 uM preincubated for 15 hrs prior to diethyl maleate-challenge measured after 6 hrs by hemocytometer-based assay; assay type: functional; how it was run: as §1
# Homo sapiens [9] = organism: Homo sapiens; assay: Cytoprotective activity against diethyl maleate-induced oxidative stress in Leigh's syndrome patient GM13740 cells assessed as cell viability at 0.5 uM preincubated for 15 hrs prior to diethyl maleate-challenge measured after 6 hrs by hemocytometer-based assay; assay type: functional; how it was run: as §1
# Homo sapiens [10] = organism: Homo sapiens; assay: Cytoprotective activity against diethyl maleate-induced oxidative stress in Alzheimer's disease patient AG06849 cells assessed as cell viability at 0.5 uM preincubated for 15 hrs prior to diethyl maleate-challenge measured after 6 hrs by hemocytometer-based assay; assay type: functional; how it was run: as §1
# GM15850 [11] = assay: Cytoprotective activity against diethyl maleate-induced oxidative stress in Friedreich's ataxia disease patient GM15850 cells assessed as cell viability at 0.5 uM preincubated for 15 hrs prior to diethyl maleate-challenge measured after 6 hrs by hemocytometer-based assay; assay type: functional; conditions: Homo sapiens; how it was run: as §1
# Homo sapiens [12] = organism: Homo sapiens; assay: Cytoprotective activity against diethyl maleate-induced oxidative stress in Leber's optic atrophy disease patient GM10744 cells assessed as cell viability at 0.5 uM preincubated for 15 hrs prior to diethyl maleate-challenge measured after 6 hrs by hemocytometer-based assay; assay type: functional; how it was run: as §1
# Bos taurus [13] = organism: Bos taurus; assay: Inhibition of NADH-ubiquinone oxidoreductase in bovine heart mitochondria after 5 mins by spectrophotometric analysis relative to control
# How it was run: (§2)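 Bovine heart submitochondrial particles, 12 µg, incubated 5 min at 39 °C with compound in 50 mM phosphate pH 7.4, 0.25 M sucrose, 1 mM MgCl₂, 2 mM KCN, plus antimycin A. Reaction started with 50 µM NADH and 50 µM coenzyme Q₁; NADH loss read at 340 nm. K_I derived. Mean of three experiments in triplicate.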
# [14] = Inhibition of NADH-ubiquinone oxidoreductase in bovine heart mitochondria after 5 mins by spectrophotometric analysis; set-up: species or system Bos taurus; how it was run: as §2
# GM15850 [15] = assay: Effect on total ATP level in Friedreich's ataxia disease patient GM15850 cells at 25 uM after 48 hrs by bioluminescence assay relative to control; assay type: functional, Homo sapiens
# How it was run: (§3)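 Lymphocytes were adapted to glucose-free RPMI with 25 mM galactose for at least one week. Cells at 2 × 10⁵ cells/mL were given compound at final 5, 10 or 25 µM for 48 h at 37 °C, 5% CO₂. Total intracellular ATP was measured by luciferase bioluminescence kit and expressed as % of untreated control.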
# GM15850 [16] = assay: Effect on total ATP level in Friedreich's ataxia disease patient GM15850 cells at 10 uM after 48 hrs by bioluminescence assay relative to control; assay type: functional, Homo sapiens; how it was run: as §3
# GM15850 [17] = assay: Effect on total ATP level in Friedreich's ataxia disease patient GM15850 cells at 5 uM after 48 hrs by bioluminescence assay relative to control; assay type: functional, Homo sapiens; how it was run: as §3
# [18] = Effect on total ATP level in Leber's optic atrophy disease patient GM10744 cells at 25 uM after 48 hrs by bioluminescence assay relative to control; assay type: functional, Homo sapiens; how it was run: as §3
# [19] = Effect on total ATP level in Leber's optic atrophy disease patient GM10744 cells at 10 uM after 48 hrs by bioluminescence assay relative to control; assay type: functional, Homo sapiens; how it was run: as §3
# [20] = Effect on total ATP level in Leber's optic atrophy disease patient GM10744 cells at 5 uM after 48 hrs by bioluminescence assay relative to control; assay type: functional, Homo sapiens; how it was run: as §3
# [21] = Effect on total ATP level in CoQ10-deficient human GM17932 cells at 25 uM after 48 hrs by bioluminescence assay relative to control; assay type: functional; how it was run: as §3
# [22] = Effect on total ATP level in CoQ10-deficient human GM17932 cells at 10 uM after 48 hrs by bioluminescence assay relative to control; assay type: functional; how it was run: as §3
# GM15850 [23] = assay: Effect on total ATP level in Friedreich's ataxia disease patient GM15850 cells after 48 hrs by bioluminescence assay; assay type: functional; conditions: Homo sapiens; how it was run: as §3
# [24] = Effect on total ATP level in CoQ10-deficient human GM17932 cells at 5 uM after 48 hrs by bioluminescence assay relative to control; assay type: functional; how it was run: as §3
# Homo sapiens [25] = organism: Homo sapiens; assay: Effect on total ATP level in CoQ10-deficient human GM17932 cells after 48 hrs by bioluminescence assay; assay type: functional; how it was run: as §3
# Homo sapiens [26] = organism: Homo sapiens; assay: Effect on total ATP level in Leber's optic atrophy disease patient GM10744 cells after 48 hrs by bioluminescence assay; assay type: functional; how it was run: as §3
# Homo sapiens [27] = organism: Homo sapiens; assay: Antioxidant activity in Leber's optic atrophy disease patient GM10744 cells assessed as suppression of diethyl maleate-induced ROS generation at 0.025 to 2.5 uM preincubated for 18 hrs prior to diethyl maleate-challenge measured after 1 hr by FACS flow cytometric analysis in presence of DCFH-DA; assay type: functional
# How it was run: (§4)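 Lymphocytes (Coriell, RPMI with 15% FBS) or CCRF-CEM cells (RPMI with 10% FBS), 2.5 × 10⁵ cells/mL, exposed to compounds for 18 h at 37 °C, then 5 mM diethyl maleate for 1 h. Cells washed in PBS, loaded with 10 µM DCFH-DA in PBS/10 mM glucose for 25 min at 37 °C in the dark. DCF read by flow cytometry (488 nm excitation, 530 nm emission). Mean ± S.E.M., three experiments in duplicate.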
# Homo sapiens [28] = organism: Homo sapiens; assay: Antioxidant activity in Alzheimer's disease patient AG06849 cells assessed as suppression of diethyl maleate-induced ROS generation at 0.025 to 2.5 uM preincubated for 18 hrs prior to diethyl maleate-challenge measured after 1 hr by FACS flow cytometric analysis in presence of DCFH-DA; assay type: functional; how it was run: as §4
# CCRF-CEM [29] = assay: Antioxidant activity in human CCRF-CEM cells assessed as suppression of diethyl maleate-induced ROS generation at 0.025 to 2.5 uM preincubated for 18 hrs prior to diethyl maleate-challenge measured after 1 hr by FACS flow cytometric analysis in presence of DCFH-DA; assay type: functional, cell-based; how it was run: as §4
# CCRF-CEM [30] = assay: Antioxidant activity in human CCRF-CEM cells assessed as suppression of diethyl maleate-induced ROS generation preincubated for 18 hrs prior to diethyl maleate-challenge measured after 1 hr by FACS flow cytometric analysis in presence of DCFH-DA; assay type: functional, cell-based; how it was run: as §4
# Bos taurus [31] = organism: Bos taurus; assay: Inhibition of NADH oxidase activity of bovine heart mitochondrial […] at 5 uM after 5 mins by spectrophotometric analysis relative to control; values are per cent of control
# Bos taurus [32] = organism: Bos taurus; assay: Inhibition of NADH oxidase activity of bovine heart mitochondrial […] at 1 uM after 5 mins by spectrophotometric analysis relative to control; values are per cent of control
# Bos taurus [33] = organism: Bos taurus; assay: Inhibition of NADH oxidase activity of bovine heart mitochondrial […] at 10 uM after 5 mins by spectrophotometric analysis relative to control; values are per cent of control
# CCRF-CEM [34] = assay: Antioxidant activity in human CCRF-CEM cells assessed as suppression of diethyl maleate-induced ROS generation at 0.25 uM preincubated for 18 hrs prior to diethyl maleate-challenge measured after 1 hr by FACS flow cytometric analysis in presence of DCFH-DA; assay type: functional, cell-based; how it was run: as §4
# CCRF-CEM [35] = assay: Antioxidant activity in human CCRF-CEM cells assessed as suppression of diethyl maleate-induced ROS generation at 2.5 uM preincubated for 18 hrs prior to diethyl maleate-challenge measured after 1 hr by FACS flow cytometric analysis in presence of DCFH-DA; assay type: functional, cell-based; how it was run: as §4
SMILES,Activity (CCRF-CEM [7]),Activity (Homo sapiens [8]),Activity (Homo sapiens [9]),Activity (Homo sapiens [10]),Activity (GM15850 [11]),Activity (Homo sapiens [12]),IC50 [14] [µM],Ki [14] [µM],Activity (GM15850 [15]) [%],Activity (GM15850 [16]) [%],Activity (GM15850 [17]) [%],Activity [18] [%],Activity [19] [%],Activity [20] [%],Activity [21] [%],Activity [22] [%],Activity [24] [%],Activity (Homo sapiens [27]),Activity (Homo sapiens [28]),Activity (CCRF-CEM [30]),other results
COC1=C(OC)C(=O)C(CCCCCCCCCCO)=C(C)C1=O [IDEBENONE],inactive,inactive,inactive,inactive,inactive,inactive,6,4,2.6,45.6,73,3,29.9,55.7,1.6,45.7,79.8,Active,Active,Dose-dependent effect,Activity (CCRF-CEM [1]): Active; Activity (Homo sapiens [2]): Active; Activity (Homo sapiens [3]): Active; Activity (Homo sapiens [4]): Active; Activity (GM15850 [5]): Active; Activity (Homo sapiens [6]): Active; Imax (Bos taurus [13]): 84%; Activity (GM15850 [23]): Dose-dependent effect; Activity (Homo sapiens [25]): Dose-dependent effect; Activity (Homo sapiens [26]): Dose-dependent effect; Activity (CCRF-CEM [29]): Active; residual activity (Bos taurus [31]): 19.3%; residual activity (Bos taurus [32]): 57.4%; residual activity (Bos taurus [33]): 13.2%
CCCCCCCCCCC1=C(C)C(=O)C(OC)=C(OC)C1=O [DECYLUBIQUINONE],Active,Active,Active,Active,Active,Active,> 200,> 200,62.7,76.4,92.8,47,63.4,75.1,71.1,86.2,100,Active,Active,Dose-dependent effect,Activity (CCRF-CEM [34]): Active; Activity (CCRF-CEM [35]): Active; residual activity (Bos taurus [31]): 82.4%; residual activity (Bos taurus [32]): 93%; residual activity (Bos taurus [33]): 61.5%
